ChEMBL document CHEMBL1127474, “Synthesis and antifungal activity of novel cationic pneumocandin B(o) derivatives” (J Med Chem, 1994)
Converted amounts (≈) assume the structure as drawn. *1 amine or outer side, *2 acyl side, *3 side chain or, on linkers, in order; H or OH if unused. Where a SMILES comes first, the peptide text is derived from it. Bridges are numbered along the chain shown (N, C = ends). [ ]: non-standard residue; d: D form. The star is where a group is joined. Orn(4R-OH,5R-OH) = O=C([C@H](C[C@@H](O)[C@@H](O)N[*:3])N[*:1])[*:2]; hTyr(3S-OH,4S-OH) = N[C@H](C(=O)O)[C@H](O)[C@@H](O)c1ccc(O)cc1; Gln(3R-OH) = NC(=O)C[C@@H](O)[C@H](N)C(=O)O; Orn(3R-OH) = NCC[C@@H](O)[C@H](N)C(=O)O; Pro(3S-OH) = O=C(O)[C@H]1NCC[C@@H]1O; Hyp = O=C(O)[C@@H]1C[C@@H](O)CN1; X1 = CCC(C)CC(C)CCCCCCCCC(=O)*

Legend:
Assay type in all cases: functional
Kluyveromyces marxianus = experiment: In vitro minimum fungicidal concentration (MFC) against Candida pseudotropicalis (MY 2099)
Method in brief: (§1)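 Whole-cell broth microdilution assay against reference and clinical Candida isolates; the MFC is the median of at least four duplicate determinations.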

Mus musculus [1] = experiment: In vivo dose administered ip bid on days 0-4 which increases the 28-day survival rate of Aspergillus fumigatus by 50%; conditions: 672 h
Method in brief: (§2)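 DBA/2 mice with disseminated A. fumigatus (MF5668) infection; compound given ip twice daily on days 0–4. Survival followed for 28 days; ED50 taken as the dose that raises the 28-day survival rate by 50%.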

Candida albicans [2] = experiment: In vitro concentration causing 50% inhibition of beta-(1,3)-D-glucan synthesis in a Candida albicans (MY 1208) membrane assay
Candida albicans [3] = experiment: In vitro minimum fungicidal concentration (MFC) against Candida albicans (MY 1055); method in brief: as §1
Candida albicans [4] = experiment: In vitro minimum fungicidal concentration (MFC) against Candida albicans (MY 1208); conditions: in the assay text read “MY 1028” for “MY 1208”; method in brief: as §1
Candida parapsilosis = experiment: In vitro minimum fungicidal concentration (MFC) against Candida parapsilosis (MY 1010); conditions: Lodderomyces parapsilosis; method in brief: as §1
Mus musculus [5] = experiment: In vivo minimum dose administered intraperitoneally b.i.d. which decreases Candida albicans (MY 1055) colony forming units by 99.9% in target organ kidney assay
Method in brief: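 Target organ kidney assay in congenitally immunodeficient DBA/2 mice infected with C. albicans MY1055 and dosed ip twice daily. Kidney CFU/g is compared with untreated controls, and ED99.9 is the lowest dose giving a 99.9% reduction.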

Rattus norvegicus = experiment: In vivo minimum dose administered subcutaneously b.i.d. which decreases the lung cyst count by 90% using PCP model in dexamethasone-immunosuppressed rats
Method in brief: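 Acute Pneumocystis carinii pneumonia model in dexamethasone-immunosuppressed Sprague-Dawley rats dosed sc twice daily for 4 days. Lung cyst counts are compared with untreated controls, and ED90 is the lowest dose giving a 90% reduction.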

Candida tropicalis = experiment: In vitro minimum fungicidal concentration (MFC) against Candida tropicalis (MY 1012); method in brief: as §1
Mus musculus [6] = experiment: In vivo dose administered intraperitoneally bid on days 0-4 which increases the 28-day survival rate of Aspergillus fumigatus by 50%; conditions: ip, 672 h; method in brief: as §2

SMILES | MFC (Kluyveromyces marxianus) [µg/mL] | ED50 (Mus musculus [1]) [mg/kg] | IC50 (Candida albicans [2]) [µM] | MFC (Candida albicans [3]) [µg/mL] | MFC (Candida albicans [4]) [µg/mL] | MFC (Candida parapsilosis) [µg/mL] | ED99.9 (Mus musculus [5]) [mg/kg] | ED90 (Rattus norvegicus) [mg/kg] | MFC (Candida tropicalis) [µg/mL] | ED50 (Mus musculus [6]) [mg/kg]
CCC(C)CC(C)CCCCCCCCC(=O)N[C@H]1C[C@@H](O)[C@@H](OCCN)NC(=O)[C@@H]2[C@@H](O)CCN2C(=O)[C@H]([C@H](O)CCN)NC(=O)[C@H]([C@H](O)[C@@H](O)c2ccc(O)cc2)NC(=O)[C@@H]2C[C@@H](O)CN2C(=O)[C@H]([C@@H](C)O)NC1=O (stereo not given in full) | < 0.06 | 0.03 | 0.001 | 0.125 (≈ 0.114 µM) | < 0.06 | 0.125 (≈ 0.114 µM) | 0.09 | 0.019 | < 0.06 | 
CCC(C)CC(C)CCCCCCCCC(=O)N[C@H]1C[C@@H](O)[C@@H](OCCN)NC(=O)[C@@H]2[C@@H](O)CCN2C(=O)[C@H]([C@H](O)CC(N)=O)NC(=O)[C@H]([C@H](O)[C@@H](O)c2ccc(O)cc2)NC(=O)[C@@H]2C[C@@H](O)CN2C(=O)[C@H]([C@@H](C)O)NC1=O (stereo not given in full) | 1 (≈ 0.902 µM) | 0.06 | 0.011 | 0.125 (≈ 0.113 µM) | 0.125 (≈ 0.113 µM) | 1 (≈ 0.902 µM) | 0.78 | 0.037 | 0.25 (≈ 0.226 µM) | 
CCC(C)CC(C)CCCCCCCCC(=O)N[C@H]1C[C@@H](O)[C@@H](O)NC(=O)[C@@H]2[C@@H](O)CCN2C(=O)[C@H]([C@H](O)CC(N)=O)NC(=O)[C@H]([C@H](O)[C@@H](O)c2ccc(O)cc2)NC(=O)[C@@H]2C[C@@H](O)CN2C(=O)[C@H]([C@@H](C)O)NC1=O (stereo partly drawn) (X1-[Orn(4R-OH,5R-OH)]T[Hyp][hTyr(3S-OH,4S-OH)][Gln(3R-OH)][Pro(3S-OH)]; lactam 1-C) | 1 (≈ 0.939 µM) |  |  | 0.5 (≈ 0.469 µM) | 0.25 (≈ 0.235 µM) | 2 (≈ 1.88 µM) | 6 | 0.15 | 0.125 (≈ 0.117 µM) | > 20
CCC(C)CC(C)CCCCCCCCC(=O)N[C@H]1C[C@@H](O)[C@@H](O)NC(=O)[C@@H]2[C@@H](O)CCN2C(=O)[C@H]([C@H](O)CCN)NC(=O)[C@H]([C@H](O)[C@@H](O)c2ccc(O)cc2)NC(=O)[C@@H]2C[C@@H](O)CN2C(=O)[C@H]([C@@H](C)O)NC1=O (stereo partly drawn) (X1-[Orn(4R-OH,5R-OH)]T[Hyp][hTyr(3S-OH,4S-OH)][Orn(3R-OH)][Pro(3S-OH)]; lactam 1-C) | 0.125 (≈ 0.119 µM) | > 20 | 0.01 | < 0.06 | < 0.06 | 0.125 (≈ 0.119 µM) | 0.375 | 0.037 | < 0.06 | 
